In the library only some 4.6% were active in any assay of this set; here they are far more common.
CHO parental Ca: ATP-evoked calcium signal inhibitors, parental CHO, primary screen, counter-screen for OX1R antagonist project, cell-based, fluorescence, Fluo-8 calcium dye | parental CHO-K1, ATP-induced calcium, Fluo-8 fluorescence | inhibition, % at 5.6 µM | 330,000 compounds, 0.63% hits | AID 463079, 2010;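 active = inhibition above that plate's mean sample inhibition plus 3 SD, cut at about 26% in these data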;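 also: 0% = ATP-challenged DMSO wells and 100% = DMSO wells without ATP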
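Test system: untransfected parental CHO cell line; also added: ATP stimulus; dosing: 5.6 µM, single dose; signal: calcium-sensitive Fluo-8 fluorescence; measure: percent inhibition of ATP-evoked calcium rise, normalized to controls; benchmarks: low control ATP plus DMSO, high control DMSO only; replication: one well per compound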
TAAR1 antag: human TAAR1 antagonists, primary screen, Fluo-8 calcium fluorescence, CHO RD-HGA16 cells. 360,000 compounds, 1.5% hits. inhibition, % at 3 µM. antagonist. Trace amine-associated receptor 1 (Homo sapiens), Q96RJ0;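 active = inhibition above a per-plate cutoff, the mean inhibition of test compounds on that plate plus 3 SD, cut at about 49% in these data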;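 also: 0% = DMSO plus EC80 beta-PEA response and 100% = DMSO alone without agonist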
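test system = CHO RD-HGA16 cells bearing hTAAR1 | replication = singlicate | controls = DMSO-only wells and EC80 β-PEA-stimulated wells | reagent = EC80 β-phenethylamine stimulus | read-out basis = percent inhibition of PEA-evoked calcium signal, max/basal emission ratio | schedule = seeding 17-24 h prior, 75-min 37 °C, 30-min RT dye loading | signal = kinetic Fluo-8 calcium fluorescence measurement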
OX1R antag-1: OX1R (HCRTR1) antagonists, primary screen, fluorescence, CHO/OX1R cells, Fluo-8 calcium, orexin A; Fluo-8 calcium fluorescence; inhibition, % at 5 µM; 330,000 compounds, 0.43% hits;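 active = inhibition above its plate's threshold, mean inhibition of all tested compounds on the plate plus 3 SD, cut at about 37% in these data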;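 also: 0% = orexin A challenge wells and 100% = SB-334867-A antagonist wells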
Target sequence (O43613 whole entry, looked up): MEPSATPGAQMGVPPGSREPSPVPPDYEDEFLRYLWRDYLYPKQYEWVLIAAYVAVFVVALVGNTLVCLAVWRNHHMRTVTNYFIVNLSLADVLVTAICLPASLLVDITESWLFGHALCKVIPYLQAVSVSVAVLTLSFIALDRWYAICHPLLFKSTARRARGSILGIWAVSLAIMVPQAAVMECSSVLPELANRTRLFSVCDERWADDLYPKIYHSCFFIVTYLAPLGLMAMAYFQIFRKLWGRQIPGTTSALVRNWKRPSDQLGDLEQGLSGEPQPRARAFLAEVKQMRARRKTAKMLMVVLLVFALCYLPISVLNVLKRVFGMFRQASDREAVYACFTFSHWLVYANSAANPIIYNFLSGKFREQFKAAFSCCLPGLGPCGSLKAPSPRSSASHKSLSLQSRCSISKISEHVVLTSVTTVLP
GPR7 antagonist: GPR7 receptor antagonists, primary screen, cell-based, fluorescence, single concentration; Neuropeptides B/W receptor type 1 (Homo sapiens), P48145; GPR7-expressing cells, fluorescence antagonist assay; inhibition, % at 4.4 µM; 290,000 compounds, 1.1% hits; in the data active = inhibition above about 16%, passing the limit was not always enough;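 also: cells stimulated with the agonist NPW; 0% = agonist with vehicle and 100% = vehicle without agonist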
OX1R antag-2: antagonists of human orexin 1 receptor (OX1R). Orexin/Hypocretin receptor type 1 (Homo sapiens), O43613. OX1R-expressing cells, FRET antagonist read-out. inhibition, % at 6.6 µM. 330,000 compounds, 1.8% hits. AID 485270, 2010; in the data active = inhibition mostly above about 38%, no sharp cut-off; inactive = mostly below about 40%;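 also: 0% = agonist challenge alone and 100% = reference antagonist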
TAAR1 agonist: human TAAR1 agonists, primary screen, Fluo-8 calcium fluorescence, CHO RD-HGA16 cells; AID 624467, 2012; vehicle wells 0%, saturating PEA agonist 100%; activation, % at 3 µM; 360,000 compounds, 0.99% hits;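 active = activation above the mean activation of all test compounds in the run plus 3 SD, cut at about 38% in these data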
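Assay system – CHO-derived RD-HGA16 cells with stable Gα16 and human TAAR1 · Compound dosing – one-point dosing at 3 µM (nominal) · Incubation – 17-24 h seeding, 75 min 37 °C dye, 30 min RT · Measured by – kinetic Fluo-8 calcium fluorescence · Control set – DMSO vehicle as 0%, PEA at EC100 as 100% · Repeats – single well for each compound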
OX1R HTRF confirm: OX1R (HCRTR1) antagonists, confirmation, cell-based, HTRF; OX1R-expressing cells, HTRF antagonist assay; 1,800 compounds, 49% hits; shares compounds with OX1R antag-2; inhibition, % at 6.6 µM; AID 492964, 2010; in the data active = inhibition above about 55%;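 also: CHO cells expressing OX1R stimulated with orexin A at about EC80; 0% = agonist challenge alone and 100% = reference antagonist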
CHO-K1 HTRF cnt: signal inhibition in parental CHO-K1 cells, counter-screen for OX1R antagonist project, cell-based, HTRF; 1,800 compounds, 48% hits; HTRF counterscreen; inhibition, % at 6.6 µM; AID 493232, 2011; shares compounds with OX1R antag-2; in the data active = inhibition above about 17%;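 also: 0% = agonist challenge with vehicle and 100% = vehicle alone without agonist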
Starred values were filed as active, the others as inactive; / = no result given.

SMILES	CHO parental Ca	TAAR1 antag	OX1R antag-1	GPR7 antagonist	OX1R antag-2	TAAR1 agonist	OX1R HTRF confirm	CHO-K1 HTRF cnt
Cn1nnc(NC(=O)c2ccc([N+](=O)[O-])cc2Cl)n1	15	5	16	-14	94*	4	66*	53*
COc1ccc(NC(=O)CSc2nc3ccsc3c(=O)n2CCC(=O)O)cc1	/	3	/	/	/	1	/	/
Cc1nc2c(Cl)cccc2[nH]1	-9	-8	-4	-5	16	4	/	/
CC(C)(CO)N=C1NS(=O)(=O)c2cc([N+](=O)[O-])ccc21	-2	15	-10	-9	99*	0	56*	63*
COc1ccccc1N/C(N)=N/c1nc(C)cc(C)n1	-11	-6	-26	-9	1	2	/	/
CCC(=O)N=c1ccn(C2=Nc3ccccc3NC2=C(C#N)C#N)cc1	-4	-38	-12	-9	102*	2	49	36*
CC1(C)Cc2nc(Cl)c(C(N)=O)cc2CO1	2	-55	-4	-8	2	4	/	/
Cc1ccc(Cl)cc1N1CCN(S(=O)(=O)c2c(C)[nH]c(C)c2C(=O)N2CCCCC2)CC1	-25	-7	-13	10	-6	3	/	/
Cc1cc(C(=O)Nc2c(C)nn(Cc3c(Cl)cccc3Cl)c2C)no1	-4	-4	-8	-17	15	13	/	/
COC(=O)[C@H]1C[C@@H]1[C@H](NS(=O)(=O)c1ccc2ccccc2c1)c1ccccc1	-32	7	-6	-8	79*	9	36	3
O=c1c[n+]([O-])c2ccccc2n1OCc1c(F)cccc1F	-9	3	1	-12	81*	3	54	53*
CCn1c2ccccc2c2cc(NC(=O)c3ccc(C)c([N+](=O)[O-])c3)ccc21	-15	2	4	3	77*	1	88*	13
O=C1N=C(N2CCCC2)S/C1=C\c1ccccc1	-13	9	-15	-1	147*	1	58*	27*
CCC(=O)Nc1ccc(C(=O)NNC(=O)c2ccc([N+](=O)[O-])cc2)cc1	1	3	-9	0	158*	0	39	34*
O=c1c2ccccc2sc2ccc(C#CC3(O)CCCCC3)cc12	-24	33	-9	/	41	7	/	/
O=C1NC(=O)/C(=C\c2ccc(Oc3ccc([N+](=O)[O-])cn3)cc2)S1	17	-6	2	9	77*	-1	46	10
CC(C)(C)CN1CCNC(=O)C1CC(=O)NCCc1cnn(-c2ccccc2)c1 (centres undefined)	-20	9	-28	5	25	11	/	/
OCCCN=c1cc(-c2ccccc2)oc2ccc(Cl)cc12	-18	-8	-24	-5	96*	2	36	61*
CCOc1ccc(NC2OCC(O)C(O)C2O)c([N+](=O)[O-])c1 (centres undefined)	-7	-1	-12	4	82*	14	34	31*
O=C(NCc1ccccc1)C1c2ccccc2OCC(=O)N1Cc1ccc2c(c1)OCO2 (centres undefined)	/	-1	/	/	/	2	/	/
CC(=O)N1CCN(c2ccc(S(=O)(=O)NCCN(C(C)C)C(C)C)cc2[N+](=O)[O-])CC1	-5	-27	3	-6	44	4	/	/
CCOC(=O)c1cc(-c2ccncc2)nc2c1c(C)nn2C	-15	-30	-33	-2	16	2	/	/
O=C(/C=C\c1ccco1)Nc1nc(-c2ccccc2)cs1	-6	-42	-9	-3	10	1	/	/

Bioassay records (PubChem)
